In experiment [1] the test system is Plasmodium berghei. Briefly: In vivo antimalarial activity as increased survival (%max) against Plasmodium berghei in mice (Mus musculus). Type of experiment: functional. In short, it runs like this: (§1)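 Standard 4-day suppression test: mice in groups of five infected intravenously with P. berghei; treatment began about 4-6 h after infection. Co-treatment with DFMO as 2% solution in drinking water for four nights, plus analogue given intraperitoneally three times daily (8:30, 12:30, 16:30) on three consecutive days. Cure means survival beyond 4 months with parasite-free Giemsa-stained blood smears on periodic examination.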

Experiment [2] relates to Plasmodium berghei. Put plainly: In vivo antimalarial activity against Plasmodium berghei in mice (Mus musculus) as maximum dose tested. It is filed as functional. In short, it runs like this: (§2)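 Peters 4-day suppression test, mice in groups of five, P. berghei given intravenously. DFMO 2% in drinking water for four nights (Mon-Thu), starting about 4-6 h after infection. Analogues given intraperitoneally at 8:30, 12:30 and 16:30 on three consecutive days (Tue-Thu). Dose reported as highest tolerated, highest tested, or giving maximum response. Cures judged as survival beyond 4 months with parasite-free Giemsa blood smears.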

For another experiment, the system named is Plasmodium falciparum. Put plainly: In vitro antimalarial activity against Plasmodium falciparum. It is filed as functional, organism-based. The procedure, abridged:
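P. falciparum clone D6 (Sierra Leone strain) grown in human O+ erythrocytes, 1% erythrocyte suspension, starting parasitemia about 0.5%. Analogues dissolved in culture medium and filter-sterilized. After 24 h of exposure, [3H]hypoxanthine (1 µCi) was added and its incorporation measured after a further 18-24 h. IC50 is the concentration (µM) inhibiting incorporation by 50%.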

Experiment [3] deals with Plasmodium berghei. Put plainly: In vivo antimalarial activity against Plasmodium berghei infected mice (Mus musculus) as cures surviving after 4 months. It is filed as functional. The procedure, abridged: as §1
The test system of experiment [4] is Plasmodium berghei. Briefly: In vivo antimalarial activity against Plasmodium berghei in mice (Mus musculus) as dose required for Emax. Type of experiment: functional. The procedure, abridged: as §2
Experiment [5] has as its system Plasmodium berghei. Briefly: In vivo antimalarial activity against Plasmodium berghei in mice (Mus musculus) as maximum dose tolerated. It is filed as functional. In short, it runs like this:
as §2

In turn, `Cl.Cl.Cl.Cl.c1ccc(CNCCCNCCCCNCCCNCc2ccccc2)cc1` came in with a Max increase in the experiment on Plasmodium berghei [1] of 30%. In the experiment on Plasmodium berghei [2], this compound gave a Dose of 30 mg/kg. In addition, half-maximal inhibition with Plasmodium falciparum (IC50) required 14 µM.
Regarding `c1ccc(CNCCNCCCCCCNCCNCc2ccccc2)cc1`, the midpoint of inhibition in the experiment with Plasmodium falciparum, the IC50, lay at 4.5 µM.
Turning to `CSc1ccc(CNCCCNCCCCCCCNCCCNCc2ccc(SC)cc2)cc1`, in the experiment with Plasmodium falciparum, half-maximal inhibition (IC50) was put at 3 µM.
For `c1ccc(NCCCNCCCCCCCNCCCNc2ccccc2)cc1`, the IC50 with Plasmodium falciparum was 0.5 µM.
Consider `CCc1ccc(CNCCCNCCCCCCCCNCCCNCc2ccc(CC)cc2)cc1`, for which half-maximal inhibition in the experiment on Plasmodium falciparum (IC50) was put at 1.4 µM.
As for `Cl.Cl.Cl.Cl.c1ccc(CNCCCNCCCCCNCCCNCc2ccccc2)cc1`, the Max increase with Plasmodium berghei [1] came out at 30%. The compound also yielded a Dose in the experiment with Plasmodium berghei [2] of 30 mg/kg. It took 6.7 µM to reach half-maximal inhibition in the experiment on Plasmodium falciparum (IC50).
For `COc1ccc(CNCCCNCCCCCCCCNCCCNCc2ccc(OC)cc2)cc1`, half-maximal inhibition in the experiment with Plasmodium falciparum (IC50) was put at 1.3 µM.
For the compound `Cl.Cl.Cl.Cl.c1ccc(CNCCCNCCCCCCNCCCNCc2ccccc2)cc1`, the Dose in the experiment on Plasmodium berghei [2] came out at 30 mg/kg. The compound also showed a concentration for half-maximal inhibition (IC50) with Plasmodium falciparum of 5.3 µM.
For `NCCCNCCCCCCCNCCCNCc1ccccc1`, in the experiment with Plasmodium falciparum, the midpoint of inhibition, the IC50, lay at 330 µM.
Take `NCCCNCCCCCCCCNCCCNCc1ccccc1`: the IC50 with Plasmodium falciparum was found to be 64 µM.
Regarding `Cl.Cl.Cl.Cl.c1ccc(CNCCCNCCCCCCCNCCCNCc2ccccc2)cc1`, the Cured with Plasmodium berghei [3] was 100%. This compound also registered a Dose in the experiment with Plasmodium berghei [4] of 15 mg/kg. For the same compound, half-maximal inhibition in the experiment on Plasmodium falciparum (IC50) was put at 3 µM.
In the experiment on Plasmodium falciparum, `CC(NCCCNCCCCCCCNCCCNC(C)c1ccccc1)c1ccccc1` (stereo unspecified) returned an IC50 of 4.8 µM.
With `Cl.Cl.Cl.Cl.c1ccc(CNCCCNCCCCCCCCCNCCCNCc2ccccc2)cc1`, in the experiment with Plasmodium berghei [3], the Cured was determined as 60%. This compound gave a Dose with Plasmodium berghei [4] of 10 mg/kg. The same compound yielded a half-maximal inhibitory concentration (IC50) in the experiment with Plasmodium falciparum of 0.7 µM.
In the experiment with Plasmodium falciparum, `c1ccc2c(CNCCCNCCCCCCCCNCCCNCc3cccc4ccccc34)cccc2c1` came in with an IC50 of 0.34 µM.
For the compound `COc1ccc(CNCCCNCCCCCCCNCCCNCc2ccc(OC)cc2)cc1`, the concentration for half-maximal inhibition (IC50) in the experiment with Plasmodium falciparum was found to be 2.5 µM.
The compound `c1ccc(CNCCNCCCCCCCCCCNCCNCc2ccccc2)cc1` registered an IC50 with Plasmodium falciparum of 0.3 µM.
In the experiment on Plasmodium berghei [3], `Cl.Cl.Cl.Cl.Clc1ccc(CNCCCNCCCCCCCCNCCCNCc2ccc(Cl)cc2)cc1` returned a Cured of 60%. Moreover, the IC50 with Plasmodium falciparum worked out at 0.5 µM. The compound further had a Dose in the experiment with Plasmodium berghei [5] of 3 mg/kg.
The compound `CS(=O)(=O)c1ccc(CNCCCNCCCCCCCNCCCNCc2ccc(S(C)(=O)=O)cc2)cc1` came in with a 50% inhibitory concentration (IC50) in the experiment with Plasmodium falciparum of 86 µM.
As for `C(CCCNCCCNCC1CCCCC1)CCCNCCCNCC1CCCCC1`, in the experiment with Plasmodium falciparum, the IC50 was 1.8 µM.
Still for that read-out and setting: to `c1ccc(CNCCCCNCCCCCCCNCCCCNCc2ccccc2)cc1` belongs 3.2 µM.
As for `Cl.Cl.Cl.Cl.c1ccc(CNCCCNCCCCCCCCNCCCNCc2ccccc2)cc1`, in the experiment on Plasmodium berghei [3], the Cured was found to be 80%. In the experiment on Plasmodium berghei [4], this compound yielded a Dose of 10 mg/kg. In the experiment on Plasmodium falciparum, this compound came in with an IC50 of 0.8 µM.
Turning to `c1cc(CNCCCNCCCCCCCNCCCNCc2ccsc2)cs1`, in the experiment on Plasmodium falciparum, the IC50 worked out at 3.9 µM.
The compound `Cl.Cl.Cl.Cl.c1ccc(CNCCCNCCCCCCCCCCNCCCNCc2ccccc2)cc1` registered a Cured in the experiment with Plasmodium berghei [3] of 40%. In addition, 0.5 µM corresponded to half-maximal inhibition in the experiment on Plasmodium falciparum (IC50). The Dose in the experiment on Plasmodium berghei [5] turned out to be 3 mg/kg.
In turn, `CS(=O)(=O)c1ccc(CNCCCNCCCCCCCCNCCCNCc2ccc(S(C)(=O)=O)cc2)cc1` yielded an IC50 in the experiment on Plasmodium falciparum of 20 µM.
In the experiment with Plasmodium falciparum, `Clc1ccc(CNCCCNCCCCCCCNCCCNCc2ccc(Cl)cc2)cc1` showed a 50% inhibitory concentration (IC50) of 1.4 µM.
As to `CSc1ccc(CNCCCNCCCCCCCCNCCCNCc2ccc(SC)cc2)cc1`, in the experiment with Plasmodium falciparum, inhibition was half-maximal at 0.6 µM (IC50).
Compound `c1ccc(CNCCCCNCCCCCCCCNCCCCNCc2ccccc2)cc1` showed a half-maximal inhibitory concentration (IC50) in the experiment on Plasmodium falciparum of 5.3 µM.
Compound `c1ccc(CNCCNCCCCCCCNCCNCc2ccccc2)cc1` gave an IC50 in the experiment on Plasmodium falciparum of 1.4 µM.
`c1csc(CNCCCNCCCCCCCNCCCNCc2cccs2)c1` showed an IC50 with Plasmodium falciparum of 4.5 µM.
Still for that read-out and setting: to `Oc1ccc(CNCCCNCCCCCCCCNCCCNCc2ccc(O)cc2)cc1` belongs 5.7 µM.
Consider `CC(CCNCCCCCCCNCCC(C)NCc1ccccc1)NCc1ccccc1.Cl.Cl.Cl.Cl` (stereo unspecified), for which, in the experiment with Plasmodium berghei [2], the Dose is 100 mg/kg. Besides, 2.6 µM corresponded to half-maximal inhibition in the experiment with Plasmodium falciparum (IC50).
In turn, `Oc1ccc(CNCCCNCCCCCCCNCCCNCc2ccc(O)cc2)cc1` showed an IC50 in the experiment with Plasmodium falciparum of 27 µM.
`NCCCNCCCCCCCCNCCCN`: the IC50 in the experiment with Plasmodium falciparum stood at 1800 µM.
In the experiment on Plasmodium falciparum, `c1ccc(CCNCCCNCCCCCCCNCCCNCCc2ccccc2)cc1` returned an IC50 of 1.9 µM.
Consider `CCCCNCCCNCCCCCCCCNCCCNCCCC`, for which the IC50 in the experiment on Plasmodium falciparum turned out to be 30 µM.
For `CCc1ccc(CNCCCNCCCCCCCNCCCNCc2ccc(CC)cc2)cc1.Cl.Cl.Cl.Cl`, the Dose in the experiment on Plasmodium berghei [2] turned out to be 30 mg/kg. 1.8 µM corresponded to half-maximal inhibition in the experiment with Plasmodium falciparum (IC50).
In the experiment with Plasmodium falciparum, `NCCCNCCCCCCCNCCCN` showed a concentration for half-maximal inhibition (IC50) of 4300 µM.
In the experiment on Plasmodium falciparum, `c1ccc(CCCNCCCNCCCCCCCNCCCNCCCc2ccccc2)cc1` registered a half-inhibitory concentration (IC50) of 0.3 µM.
As for `Cl.Cl.Cl.Cl.c1ccc(CNCCNCCCCCCCCNCCNCc2ccccc2)cc1`, the Max increase in the experiment on Plasmodium berghei [1] turned out to be 45%. Besides, in the experiment with Plasmodium berghei [2], the Dose came out at 30 mg/kg. The compound further came in with an IC50 in the experiment on Plasmodium falciparum of 0.3 µM.
`CC(N)CCNCCCCCCCNCCC(C)N` (stereo unspecified) yielded an IC50 in the experiment with Plasmodium falciparum of more than 20 µM.
As for `Cl.Cl.Cl.Cl.c1ccc(CNCCCNCCCCCCCCCCCCNCCCNCc2ccccc2)cc1`, the half-maximal inhibitory concentration (IC50) in the experiment on Plasmodium falciparum worked out at 0.2 µM. The same compound returned a Dose with Plasmodium berghei [5] of 10 mg/kg.

The values above are taken from ChEMBL document CHEMBL1125840, “Antimalarial polyamine analogues” (J Med Chem, 1991).
